High-throughput results as filed in PubChem.
AHR act – AHR activators, primary screen, cell-based, luminescence, luciferase reporter, human. Aryl hydrocarbon receptor (Homo sapiens), P35869. AHR-responsive luciferase reporter cells. activation, % at 5 µM. 320,000 compounds, 2.5% hits. AID 2796, 2010; in the data active = activation above about 47%
STAT3 activator – IL-6 driven STAT3 reporter potentiators, primary screen, U3A cells, luciferase, luminescence, MLSCN library; IL-6 STAT3-luciferase reporter; 100% = signal with IL-6 EC80 alone; activation (% of control), % at 5.6 µM; 190,000 compounds, 0.91% hits; AID 871, 2007;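 active = activation above the screen-wide mean of compound activation plus 3 SD, cut at about 130% in these data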
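Assay system – human STAT1-deficient U3A cells with stable STAT3-luciferase reporter · Also added – IL-6 (33 ng/mL) · Schedule – compound 1 h, then IL-6 6 h at 37 °C · Technique – reporter luminescence signal · Evaluation – % activation versus median of IL-6-stimulated wells · Benchmarks – IL-6-only wells as 100% reference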
thrombin 1536 – human alpha-thrombin inhibitors, primary screen, counter-screen for coagulation protease inhibitor project, biochemical, 1536-well, fluorogenic AMC substrate; 220,000 compounds, 0.26% hits; AID 1046, 2008; Prothrombin (Homo sapiens), P00734; inhibition, % at 5 µM; Boc-VPR-AMC fluorogenic substrate cleavage;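 active = inhibition at or above 40%; inactive = inhibition below 40%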
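System – human alpha-thrombin · Medium – pH 7.5 Tris (50 mM) with NaCl 150 mM, Tween 20 0.05% · Compound – single-point dosing at 5 µM, 0.2% DMSO · Incubation – enzyme reaction carried out at room temperature · Technique – fluorescence of released AMC, ex 355 nm, em 460 nm · Read-out basis – % inhibition of thrombin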
hK5 inh – human KLK5 protease inhibitors, primary screen, biochemical, 1536-well. recombinant hK5, fluorogenic AMC substrate cleavage. inhibition, % at 5 µM. 210,000 compounds, 0.59% hits;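 active = inhibition of 40% or more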
FXIa inh 1536 – human FXIa protease inhibitors, primary screen, biochemical, 1536-well; Coagulation factor XI (Homo sapiens), P03951; purified FXIa, Boc-Glu-Ala-Arg-AMC fluorogenic substrate; inhibition, % at 5 µM; 220,000 compounds, 0.14% hits;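 active = inhibition of at least 40%; inactive = inhibition below 40%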;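 note: fluorescence of freed AMC excited at 355 nm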
Target sequence (P03951 19-387 limits assumed): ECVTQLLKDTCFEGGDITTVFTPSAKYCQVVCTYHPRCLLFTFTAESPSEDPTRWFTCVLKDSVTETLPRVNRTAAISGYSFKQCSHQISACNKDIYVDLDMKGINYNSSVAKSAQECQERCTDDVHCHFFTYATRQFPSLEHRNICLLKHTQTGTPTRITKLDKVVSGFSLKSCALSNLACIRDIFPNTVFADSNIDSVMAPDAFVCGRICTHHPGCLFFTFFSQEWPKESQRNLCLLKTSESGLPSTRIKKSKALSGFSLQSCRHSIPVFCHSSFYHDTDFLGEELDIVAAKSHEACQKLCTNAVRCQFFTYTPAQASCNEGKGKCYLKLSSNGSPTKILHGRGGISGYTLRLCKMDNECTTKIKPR
Target sequence (P03951 388-625 limits assumed): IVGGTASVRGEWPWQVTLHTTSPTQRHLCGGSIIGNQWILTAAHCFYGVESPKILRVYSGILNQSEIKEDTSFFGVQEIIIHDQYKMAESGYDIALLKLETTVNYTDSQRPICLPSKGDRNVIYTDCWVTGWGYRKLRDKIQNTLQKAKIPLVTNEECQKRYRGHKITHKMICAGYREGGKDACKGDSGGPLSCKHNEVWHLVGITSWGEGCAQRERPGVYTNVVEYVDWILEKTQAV
FXIIa inh 1536 – human FXIIa protease inhibitors, primary screen, biochemical, 1536-well; Coagulation factor XII (Homo sapiens), P00748; purified FXIIa, Boc-QGR-AMC fluorogenic substrate, 2 h; inhibition, % at 5 µM; 220,000 compounds, 0.3% hits; AID 800, 2007; in the data active = inhibition above about 40%
Each line names hits and unclear results; the compound was inactive in the other large screens. Shown are actives, neighbours in structure and some others; about 3.5% of the full set was active somewhere.

CCOC(=O)COc1cc(-n2c(=S)[nH]c3cc(OC)c(OC)cc3c2=O)c(Cl)cc1Cl	none
COc1cccc(/C=N/Nc2nc3ccccc3[nH]2)c1O	AHR act 60 (no result: STAT3 activator)
CCCN(CCC)S(=O)(=O)c1ccc(C(=O)Nc2nc(-c3ccccc3)c(C(=O)OCC)s2)cc1	none
O=C(Nc1ccccc1-c1nc2ccccc2[nH]1)c1sc2ccccc2c1Cl	none
CCn1cnc2cc(NC(=O)c3ccco3)ccc21	none
CC(=O)Nc1ccc(N=Nc2ccc(O)cc2)cc1	none
Cc1ccc(-c2nc3ccccc3s2)cc1NC(=O)c1ccc2c(c1)OCO2	none
CC(NC(=O)CC1Nc2ccccc2NC1=O)c1ccccc1 (stereo unspecified)	none
O=C(c1ccccc1)c1c2c(cc3sc4ccccc4[n+]13)-c1cccc3cccc-2c13	AHR act 54
O=[N+]([O-])c1cccc(-c2nc(NCc3ccccc3)c3ccccc3n2)c1	AHR act 88.1
Cc1c(CN(C)C)c2c(n1C)C(=O)c1ccc(Br)cc1-2	AHR act 71
S=C1NC2=C(C(c3ccc(Br)cc3)N1)N1CCC2CC1 (stereo unspecified)	hK5 inh 76
O=S(=O)(Nc1ccccc1)c1ccc(-c2csnn2)cc1	FXIIa inh 1536 43 (no result: STAT3 activator)
CN1CC=C2C(C#N)=C(N)C(C#N)(C#N)[C@H](c3cccs3)[C@H]2C1	none
CCOC(=O)N1CCC(N2CCCC(CO)(Cc3cccc(OC)c3)C2)CC1 (stereo unspecified)	none
Brc1ccc(-c2nc(-c3ccccn3)no2)o1	AHR act 51
Cc1cc(=O)[nH]c(SCC(=O)NCC2CCCO2)n1 (stereo unspecified)	thrombin 1536 42 (no result: STAT3 activator)
Cc1cccc(NC(=O)c2c(O)c3cccc4c3n(c2=O)CC4)c1	STAT3 activator 158.4 (no result: AHR act, thrombin 1536, hK5 inh, FXIa inh 1536, FXIIa inh 1536)
CC(=O)Nc1nnc(SCC(=O)Nc2nc(C)cs2)s1	none (no result: STAT3 activator, thrombin 1536, hK5 inh, FXIa inh 1536, FXIIa inh 1536)
Cc1ccc(C(=O)c2cc([N+](=O)[O-])ccc2N2CCOCC2)cc1	none (no result: AHR act)
Cc1cccc2sc(NC(=O)C3CSC4(C)CCC(=O)N34)nc12 (stereo unspecified)	none (no result: STAT3 activator, thrombin 1536, hK5 inh, FXIa inh 1536, FXIIa inh 1536)
NS(=O)(=O)c1ccc(NC(=O)CCC(=O)c2ccc(Cl)s2)cc1	none (no result: STAT3 activator, thrombin 1536, hK5 inh, FXIa inh 1536, FXIIa inh 1536)
CC(C)CC(=O)Nc1cccc(-c2nc3ccccc3[nH]2)c1	AHR act 58 (no result: STAT3 activator)
O=C(NCCc1csc(-c2ccccc2)n1)c1ccc(Br)o1	none
COc1ccc(CCNC(=O)CSc2nnc(CNC(=O)c3cc(OC)c(OC)c(OC)c3)o2)cc1OC	none (no result: STAT3 activator, thrombin 1536, hK5 inh, FXIa inh 1536, FXIIa inh 1536)
O=C(Nc1ccc2c(c1)OCCO2)C(=O)NC1CC1	none (no result: STAT3 activator, thrombin 1536, hK5 inh, FXIa inh 1536, FXIIa inh 1536)
CSc1nc2ccc3nc(NC(=O)c4cccs4)sc3c2s1	none
COc1ccc(Nc2cc(C)nc3c(C)cccc23)cc1OC	AHR act 68 (no result: STAT3 activator, thrombin 1536, hK5 inh, FXIa inh 1536, FXIIa inh 1536)
Clc1cccc(-c2noc3ncnc(Nc4ccc5c(c4)OCO5)c23)c1	AHR act 55.2 (no result: STAT3 activator, thrombin 1536, hK5 inh, FXIa inh 1536, FXIIa inh 1536)
COc1ccc(C(=O)NC(=S)NCc2cccnc2)cc1Br	AHR act 51
CCOc1ccc(N(CC(=O)Nc2nccs2)S(=O)(=O)c2c(C)[nH]c(=O)[nH]c2=O)cc1	none
NS(=O)(=O)c1ccc(CNS(=O)(=O)c2cccc3nonc23)cc1	none (no result: STAT3 activator)
O=C(Nc1ccccc1F)C1CCCN1S(=O)(=O)c1cccc2nsnc12 (stereo unspecified)	none (no result: STAT3 activator, thrombin 1536, hK5 inh, FXIa inh 1536, FXIIa inh 1536)
CCCNC(=S)Nc1cc2oc3ccccc3c2cc1OC	AHR act 53 (no result: STAT3 activator, thrombin 1536, hK5 inh, FXIa inh 1536, FXIIa inh 1536)
COc1ccc(-n2cc(CN3CCCC3)c(-c3cccc(F)c3)n2)cc1	none (no result: hK5 inh)
Cc1ccc(N=Nc2ccc(O)c3ncccc23)cc1	AHR act 47
COc1ccc(-c2[nH]ncc2CN(CCO)Cc2cccs2)c(F)c1	none (no result: hK5 inh)
CCCCn1c(N)c(N(CCC(C)C)C(=O)c2ccc(N3CCCC3=O)cc2)c(=O)[nH]c1=O	none (no result: STAT3 activator, thrombin 1536, hK5 inh, FXIa inh 1536, FXIIa inh 1536)
Cc1nc(SCc2ccccc2)c2ccsc2n1	hK5 inh 56, FXIIa inh 1536 57
CC(=O)Nc1ccc(NC(=O)CSc2nc3[nH]ncc3c(=O)n2-c2ccccc2)cc1	none (no result: STAT3 activator, thrombin 1536, hK5 inh, FXIa inh 1536, FXIIa inh 1536)
Cc1ccc(O)c(-c2cc(C(=O)Nc3cccnc3)[nH]n2)c1	AHR act 60 (no result: STAT3 activator)
Cc1ccc(N(C(=O)CNC(=O)c2ccco2)C(C(=O)NC2CCCCC2)c2ccncc2)cc1F (stereo unspecified)	none (no result: STAT3 activator, thrombin 1536, hK5 inh, FXIa inh 1536, FXIIa inh 1536)
